Dynein cargo inh – dynein cargo transport inhibition; 3617.4 mouse cells, GR-EGFP nuclear translocation imaging; test concentration mostly 20 µM; stimulated with dexamethasone, 1 µM; stronger effect = lower value; z-score, hits read low; hit rate 0.47% among 220,000;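 active means plate z-score of nuclear minus cytoplasmic receptor signal below a set negative limit, without overly bright fluorescence or cell loss, cut at about -3.5 in these data, passing the limit was not always enough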;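 further: z-score of nuclear minus cytoplasmic ring GR-EGFP intensity difference per well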
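Buffer or medium: tet-free, stripped-serum medium; Also added: dexamethasone, 1.0 µM final; Technique: high-content fluorescence imaging after fixation; Times: 48 h induction, 1 h compound, 30 min dex at 37 °C; Read-out: per-cell GR-EGFP intensity, nucleus versus surrounding cytoplasmic ring, well-averaged.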
L major viab – reduces viability of Leishmania major promastigotes; resazurin fluorescence viability; inhibition, % at 10 µM; hit rate 9% among 200,000; in the data active means inhibition above about 50%;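 further: promastigotes grown with compound for 44 hours at 28 °C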
MT stabilize HCS – microtubule stabilizers in HeLa cells | % tubulin-high responders, % at 10 µM | hit rate 0.83% among 200,000 | HeLa tubulin immunostaining HCS, 24 h; share of cells brighter than vehicle mean+2SD;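 active means plate Z-score above 3 for both tubulin-high and condensed-nucleus cell shares, with cell loss under 80%, at 10 µM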;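 further: anti alpha tubulin signal scored within the nucleus-defined area of each cell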
CHOP inh – CHOP inhibition in unfolded protein response | CHO-K1 CHOP-promoter luciferase, tunicamycin-induced, 15-18 h | inhibition, % at 10 µM | hit rate 3.8% among 220,000 | AID 2732;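 active means compounds that reduced the stress-induced luciferase reporter signal by more than about 70% of percent inhibition, limit read from the data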;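 further: 0% = tunicamycin plus vehicle and 100% = wells without tunicamycin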
b-catenin transl – modulators of beta-catenin nuclear translocation; HeLa beta-catenin nuclear translocation, immunofluorescence imaging; nuclear translocation activity, % at 5 µM; hit rate 0.3% among 190,000;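 active means nuclear translocation activity above 50% at 5 µM, with a well cell count of 50 or more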;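 further: per-cell ratio of nuclear to cytoplasmic median beta-catenin stain intensity; plate controls were DMSO negative control for no effect and GSK-3 inhibitor IX positive control for full effect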
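System: HeLa cells, endogenous beta-catenin; compound dosing: 5 µM primary single dose, 0.1% DMSO, 0.02–20 µM confirmation series; incubation: 24 h compound exposure at 37°C, 5% CO2; signal: beta-catenin immunofluorescence imaging with DAPI; evaluation: % activation, nuclear-to-cytoplasmic median beta-catenin signal ratio per cell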
Autophagy HCS – autophagy modulation, high-content screen. MEF GFP-LC3 puncta imaging; test concentration mostly 10 µM. calls only at 10 µM (by protocol). hit rate 0.98% among 190,000;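 active means percentage of spot-positive cells more than 3 SD above its plate mean, without a fluorescence outlier flag or 80% toxicity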;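 further: spot-positive cell cutoff set from DMSO-treated cells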
Numbers without * were called inactive; i = inactive; · = not tested or not shown; + = active, no number. Hits are enriched below; roughly 12% of the tested compounds scored in any of these assays.

SMILES | Dynein cargo inh | L major viab | MT stabilize HCS | CHOP inh | b-catenin transl | Autophagy HCS
COc1ccc(CSc2nnnn2Cc2ccccc2)cc1OC | -0.362 | -11.1 | 5.6 | 1.1 | -4.6 | i
COc1cc2c(cc1OC)C(=O)CC(C)S2 (stereo not given) | -0.36 | -2.6 | 2.9 | 22.6 | -1.2 | i
Cc1ccc2nc(-c3ccc(NC(=O)CCS(=O)(=O)c4ccccc4)cc3)sc2c1 | -0.474 | 0.4 | 1.9 | 81.5* | 3.4 | i
CC(=O)N1CCC(N(CCCOC(C)C)C(=O)Nc2ccc(Cl)cc2)CC1 | 1.86 | 4.2 | 1.2 | · | · | i
CCCOc1ccc(/C=N/NC(=O)C2CCCN2S(=O)(=O)c2ccc(Cl)cc2)cc1 (stereo not given) | -1.05 | 59.4* | 2.3 | -23.8 | 0.2 | i
COc1ccc(/C=C/C(=O)Nc2ccncc2)cc1OC | -0.641 | 2.5 | 1.4 | -13.7 | 1.9 | i
CCN1CCN(C(=O)C2(NC(=O)Nc3ccccc3Cl)CCCCC2)CC1 | 0.969 | 55.3* | 4.7 | 4.4 | · | i
COc1ccc(-c2cc(CCCC(=O)N3CCN(c4ccc(OC)cc4)CC3)no2)cc1 | -0.721 | -3.7 | 1.4 | 95.0* | · | i
CC(=O)c1ccc(OCC(=O)c2ccc(-c3ccccc3)cc2)cc1 | 0.588 | 59.5* | 3.5 | 23.1 | 1.0 | i
CC(=O)Nc1cccc(OCc2ccc(F)cc2)c1 | 0.534 | 19.7 | 2.3 | 0.9 | -0.4 | i
O=C1/C(=C/c2cccnc2)Oc2cc(OS(=O)(=O)c3ccc(Cl)cc3)ccc21 | 0.065 | 14.1 | 1.3 | 78.2* | · | i
Oc1ccc(C=Nc2cccc3ncccc23)c(O)c1 | -0.573 | 28.1 | 3.2 | -13.9 | -1.2 | i
OC1(c2ccc(Cl)c(Cl)c2)C[n+]2ccccc2N1Cc1ccccc1 (stereo not given) | 0.464 | · | · | -31.9 | 0.3 | ·
CC(=O)Oc1ccc2ccccc2c1C(NC(=O)Cc1ccccc1)c1ccc(Cl)cc1 (stereo not given) | 0.359 | 43.9 | 1.9 | 10.5 | 0.1 | i
COc1cc(NC(=O)CCN2CCN(Cc3ccccc3)CC2)cc(OC)c1 | -0.618 | -3.0 | 1.2 | 13.0 | -1.2 | i
CC(C)=CCN1CCN(Cc2cccn2-c2nccs2)CC1CCO (stereo not given) | -0.452 | -6.4 | 4.4 | -8.0 | 0.6 | i
Cc1[nH]n(-c2ccccc2)c(=O)c1N=Nc1nccs1 | 0.266 | 96.2* | 1.6 | 3.4 | -5.7 | i
COc1cccc(C(=O)O/N=C(\N)c2ccc([N+](=O)[O-])cc2)c1 | 0.343 | -1.3 | 2.7 | 50.0 | · | i
N#Cc1ccccc1NC(=O)Nc1ccccc1 | 0.375 | -0.4 | 5.6 | 15.9 | -0.4 | i
Cn1cc(CN2CCCC(C(=O)c3ccc(-c4ccccc4)c(F)c3)C2)cn1 (stereo not given) | 0.185 | 86.8* | 2.2 | 17.9 | 6.0 | i
CC(OC(=O)CCc1nc2ccccc2[nH]c1=O)c1ccccc1 (stereo not given) | -0.213 | -5.1 | 1.5 | 32.7 | -0.2 | i
COc1ccc(NS(=O)(=O)c2ccc(OC)c(N(C)S(=O)(=O)c3ccc(Cl)cc3)c2)cc1 | 0.499 | 99.8* | 3.6 | 69.8 | 0.2 | i
Cc1ccc(NC(=O)COC(=O)C2(c3ccc(Cl)cc3)CCCC2)cc1 | 0.321 | 0.2 | 2.5 | 64.0 | -1.2 | i
CCOC(=O)c1ccccc1NC(=O)COc1ccccc1 | -0.925 | -0.2 | 2.0 | 84.5* | -0.6 | i
CCN(CC)CCN1c2ccccc2Sc2ccc3ccccc3c21 | 0.419 | · | · | 40.1 | -4.4 | ·
COCCNC(=O)c1cc(Br)ccc1Cl | 0.367 | -3.3 | 2.4 | 1.3 | · | i
CCN(Cc1ccccc1)S(=O)(=O)c1cc(C(=O)c2c(N)n(C)c(=O)n(C)c2=O)ccc1OC | -0.217 | -5.7 | 1.7 | 4.9 | 0.0 | i
CC(=O)C1=C(C)NC(SCC(=O)c2ccc(Cl)c(Cl)c2)=C(C#N)C1c1ccco1 (stereo not given) | -2.77 | 77.8* | 15.4 | · | 26.3 | +

High-throughput results from PubChem BioAssay.
